{"source": "paper PMC12757722", "about": "(Molecular Cancer Therapeutics, 2025)", "key": {"K-Ras (WT) [1]": {"target": "T1, K-Ras (WT) (Homo sapiens, UniProt P01116)", "test": "MST binding of labeled nucleotide"}, "K-Ras (G12C) [2]": {"target": "T2, K-Ras (G12C) (Homo sapiens, UniProt P01116, G12C)", "test": "MST binding of labeled nucleotide"}, "K-Ras": {"tested_on": "K-Ras", "conditions": "Goebel and colleagues; cited from earlier work"}, "K-Ras (G12D) [3]": {"target": "T3, K-Ras (G12D) (Homo sapiens, UniProt P01116, G12D)", "test": "MST binding of labeled nucleotide", "conditions": "read-out: MST GTP Kd"}, "K-Ras (Q61H) [4]": {"target": "T4, K-Ras (Q61H) (Homo sapiens, UniProt P01116, Q61H)", "test": "MST binding of labeled nucleotide", "conditions": "read-out: MST GTP Kd"}, "Rac-1 [5]": {"target": "T5, Rac-1 (Homo sapiens, UniProt P63000)", "test": "MST binding of labeled nucleotide", "conditions": "read-out: MST GTP Kd"}, "Rho-A [6]": {"target": "T6, Rho-A (Homo sapiens, UniProt P61586)", "T6 sequence (P61586 2-181)": "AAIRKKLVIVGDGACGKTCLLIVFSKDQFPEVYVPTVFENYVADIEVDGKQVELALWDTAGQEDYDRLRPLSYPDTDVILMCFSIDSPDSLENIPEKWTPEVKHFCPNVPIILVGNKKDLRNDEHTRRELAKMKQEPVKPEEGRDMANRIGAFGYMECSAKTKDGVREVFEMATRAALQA", "test": "MST binding of labeled nucleotide", "conditions": "read-out: MST GTP Kd"}, "K-Ras (WT) [7]": {"target": "T1, K-Ras (WT)", "test": "SPA with [32P]GTP", "format": "binding", "method_in_brief": "(§1)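 Saturation binding used [32P]GTP (3,000 Ci/mmol) at 2.5 nmol/L–10 µmol/L, with nonspecific signal defined by 800 mmol/L imidazole. Counts were converted to pmol, and Kd and Bmax fitted from bound versus free GTP. Three independent experiments, technical triplicates.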"}, "K-Ras (G12D) [8]": {"target": "T3, K-Ras (G12D)", "test": "SPA with [32P]GTP", "format": "binding", "method_in_brief": "as §1"}, "K-Ras (G12C) [9]": {"target": "T2, K-Ras (G12C)", "test": "SPA with [32P]GTP", "format": "binding", "method_in_brief": "as §1"}, "K-Ras (Q61H) [10]": {"target": "T4, K-Ras (Q61H)", "test": "SPA with [32P]GTP", "format": "binding", "method_in_brief": "as §1"}, "Rac-1 [11]": {"target": "T5, Rac-1", "test": "SPA with [32P]GTP", "format": "binding", "method_in_brief": "as §1"}, "Rho-A [12]": {"target": "T6, Rho-A", "test": "SPA with [32P]GTP", "format": "binding", "method_in_brief": "as §1"}, "K-Ras (WT) [13]": {"target": "T1, K-Ras (WT)", "test": "Filtration binding assay with α-[32P]GTP", "method_in_brief": "(§2)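 Nucleotide-free His10-tagged K-Ras (residues 2–185) was expressed in E. coli and purified by Ni affinity and SEC. Varying protein amounts were incubated with α-[32P]GTP (2,594 Ci/mmol; 2.88 nmol/L final) for 5 min at 23°C in 100 µL. Samples were filtered through 0.45-µm MCE membranes, washed with ice-cold GTP-free assay buffer, and dried filters counted for dpm. Kd came from saturation binding and kon from a time course.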"}, "K-Ras (G12D) [14]": {"target": "T3, K-Ras (G12D)", "test": "Filtration binding assay with α-[32P]GTP", "method_in_brief": "as §2"}, "H-Ras": {"tested_on": "H-Ras", "conditions": "Feuerstein and colleagues; cited from earlier work"}}, "data": [{"smiles": "Nc1nc2c(ncn2[C@@H]2O[C@H](COP(=O)(O)OP(=O)(O)O)[C@@H](O)[C@H]2O)c(=O)[nH]1", "note": "[GDP]", "values": [{"measurement": "Kd", "setting": "K-Ras (WT) [1]; read-out: MST GDP Kd", "value": "394 ± 54", "unit": "nM"}, {"measurement": "Kd", "setting": "K-Ras (G12C) [2]; read-out: MST GDP Kd", "value": "360 ± 34", "unit": "nM"}, {"measurement": "koff", "setting": "K-Ras", "value": "1.1e-05", "unit": "s⁻¹"}, {"measurement": "kon", "setting": "K-Ras", "value": "4.22e+06", "unit": "M⁻¹ s⁻¹"}]}, {"smiles": "Nc1nc2c(ncn2[C@@H]2O[C@H](COP(=O)(O)OP(=O)(O)OP(=O)(O)O)[C@@H](O)[C@H]2O)c(=O)[nH]1", "note": "[GTP]", "values": [{"measurement": "Kd", "setting": "K-Ras (WT) [1]; read-out: MST GTP Kd, 23°C", "value": "463 ± 23", "unit": "nM"}, {"measurement": "Kd", "setting": "K-Ras (G12D) [3]", "value": "244 ± 12", "unit": "nM"}, {"measurement": "Kd", "setting": "K-Ras (G12C) [2]; read-out: MST GTP Kd", "value": "207 ± 46", "unit": "nM"}, {"measurement": "Kd", "setting": "K-Ras (Q61H) [4]", "value": "157 ± 21", "unit": "nM"}, {"measurement": "Kd", "setting": "Rac-1 [5]", "value": "166 ± 10", "unit": "nM"}, {"measurement": "Kd", "setting": "Rho-A [6]", "value": "130 ± 5", "unit": "nM"}, {"measurement": "SPA Bmax (mol:mol)", "setting": "K-Ras (WT) [7]; K-Ras (WT), molar binding stoichiometry of GTP to protein", "value": "1.00 ± 0.01 mol:mol"}, {"measurement": "kon by SPA", "setting": "K-Ras (WT) [7]; WT K-Ras", "value": "3.22e+08", "unit": "M⁻¹ s⁻¹"}, {"measurement": "Kd", "setting": "K-Ras (WT) [7]; read-out: SPA GTP Kd, K-Ras (WT)", "value": "246 ± 19", "unit": "nM"}, {"measurement": "SPA Bmax (mol:mol)", "setting": "K-Ras (G12D) [8]", "value": "0.97 ± 0.01 mol:mol"}, {"measurement": "Kd", "setting": "K-Ras (G12D) [8]; read-out: SPA GTP Kd", "value": "280 ± 19", "unit": "nM"}, {"measurement": "SPA Bmax (mol:mol)", "setting": "K-Ras (G12C) [9]", "value": "0.94 ± 0.02 mol:mol"}, {"measurement": "Kd", "setting": "K-Ras (G12C) [9]; read-out: SPA GTP Kd", "value": "359 ± 35", "unit": "nM"}, {"measurement": "SPA Bmax (mol:mol)", "setting": "K-Ras (Q61H) [10]", "value": "0.96 ± 0.02 mol:mol"}, {"measurement": "SPA Bmax (mol:mol)", "setting": "Rac-1 [11]", "value": "1.03 ± 0.02 mol:mol"}, {"measurement": "Kd", "setting": "Rac-1 [11]; read-out: SPA GTP Kd", "value": "151 ± 14", "unit": "nM"}, {"measurement": "SPA Bmax (mol:mol)", "setting": "Rho-A [12]", "value": "1.02 ± 0.02 mol:mol"}, {"measurement": "Kd", "setting": "Rho-A [12]; read-out: SPA GTP Kd", "value": "129 ± 12", "unit": "nM"}, {"measurement": "Filtration assay Bmax (mol:mol)", "setting": "K-Ras (WT) [13]; K-Ras (WT)", "value": "0.93 ± 0.03 mol:mol"}, {"measurement": "kon by filtration binding assay", "setting": "K-Ras (WT) [13]; K-Ras, time course study", "value": "2.13e+08", "unit": "M⁻¹ s⁻¹"}, {"measurement": "Kd", "setting": "K-Ras (WT) [13]; read-out: Filtration assay GTP Kd, K-Ras (WT), 23°C", "value": "228 ± 26", "unit": "nM"}, {"measurement": "kon by filtration binding assay", "setting": "K-Ras (G12D) [14]; G12D K-Ras mutant, time course study", "value": "2.49e+08", "unit": "M⁻¹ s⁻¹"}, {"measurement": "Filtration assay Bmax (mol:mol)", "setting": "K-Ras (G12D) [14]; K-Ras (G12D)", "value": "0.95 ± 0.02 mol:mol"}, {"measurement": "Kd", "setting": "K-Ras (G12D) [14]; read-out: Filtration assay GTP Kd, K-Ras (G12D), 23°C", "value": "345 ± 25", "unit": "nM"}, {"measurement": "koff", "setting": "H-Ras", "value": "8e-05", "unit": "s⁻¹"}, {"measurement": "kon", "setting": "H-Ras", "value": "2.9e+06", "unit": "M⁻¹ s⁻¹"}]}]}
